Data: ChEMBL document CHEMBL1649522, “Effect of rifampin, a potent inducer of drug-metabolizing enzymes, on the pharmacokinetics of raltegravir” (Antimicrob Agents Chemother, 2009)

Columns and labels:
Format in all cases: ADME, organism-based
[1] = Cmin in healthy human at […], po administered as single dose after 12 hrs in presence of […], po rifampin; settings: in vivo, read-out: Cmin
Outline: (§1)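 Same subjects after a washout of at least 4 days, given rifampin 600 mg orally once daily for 15 days. On day 14, a single fasted oral 400 mg raltegravir dose was given with rifampin. Plasma sampled 0–48 h postdose and assayed by HPLC-MS/MS. AUC0-∞ by biexponential fit plus trapezoidal rule. Cmax, Tmax and nominal 12 h C12 read directly.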

[2] = AUC (0 to infinity) in healthy human at […], po administered as single dose in presence of […], po rifampin; set-up: route oral, time infinity; settings: plasma; outline: as §1
[3] = Cmax in healthy human at […], po administered as single dose in presence of […], po rifampin; set-up: route oral; settings: in vivo; outline: as §1
[4] = Tmax in healthy human at […], po administered as single dose in presence of […], po rifampin; settings: in vivo; outline: as §1
[5] = Primary phase half life in healthy human at […], po administered as single dose in presence of […], po rifampin; settings: in vivo
Outline: (§2)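 Study 1: open-label two-period fixed-sequence design in healthy adults (nine completed). A single 400 mg oral dose was given fasted (8 h before, 4 h after), then after at least 4 days washout, 600 mg rifampin orally once daily for 15 days, with 400 mg raltegravir given on day 14. Plasma sampled 0–48 h; LC-MS/MS (LLOQ 2 ng/ml). Biexponential fit weighted 1/(predicted concentration)²; t1/2 = ln(2)/α or β.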

[6] = Terminal half life in healthy human at […], po administered as single dose in presence of […], po rifampin; settings: in vivo, read-out: beta t1/2 (converted); outline: as §2
[7] = Cmin in healthy human at […], po administered as single dose after 12 hrs; set-up: route oral; settings: in vivo, read-out: Cmin
Outline: (§3)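 Healthy male and female subjects (n=9), fasted 8 h before and 4 h after a single oral 400 mg raltegravir dose. Plasma sampled 0–48 h postdose and measured by liquid-liquid extraction then reverse-phase HPLC-MS/MS (LLOQ 2 ng/ml). AUC0-∞ from a biexponential fit plus linear/log trapezoidal rule. Cmax and Tmax read from the data. C12 taken at the nominal 12 h sample.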

[8] = AUC (0 to infinity) in healthy human at […], po administered as single dose; set-up: time infinity, route oral; settings: plasma; outline: as §3
[9] = Cmax in healthy human at […], po administered as single dose; set-up: route oral; settings: in vivo; outline: as §3
[10] = Primary phase half life in healthy human at […], po administered as single dose; set-up: route oral; settings: in vivo; outline: as §2
[11] = Terminal half life in healthy human at […], po administered as single dose; set-up: route oral; settings: in vivo, read-out: beta t1/2 (converted); outline: as §2
[12] = Cmin in healthy human at […], po BID for 14 days after 12 hrs in presence of […], po rifampin; settings: in vivo, read-out: Cmin
Outline: (§4)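 Same subjects given raltegravir 800 mg orally every 12 h plus rifampin 600 mg orally once daily for 14 days. A light meal was taken 2 h before the day 14 morning dose. Plasma sampled 0–12 h postdose and assayed by HPLC-MS/MS. AUC0-12 by linear-up/log-down trapezoidal rule. Cmax, Tmax and C12 read directly.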

[13] = AUC(0 to 12 hrs) in healthy human at […], po BID for 14 days in presence of […], po rifampin; set-up: time < 12 hr, route oral; settings: plasma; outline: as §4
[14] = Cmax in healthy human at […], po BID for 14 days in presence of […], po rifampin; set-up: route oral; settings: in vivo; outline: as §4
[15] = Tmax in healthy human at […], po BID for 14 days in presence of […], po rifampin; settings: in vivo; outline: as §4
[16] = Cmin in healthy human at […], po BID for 4 days after 12 hrs; set-up: route oral; settings: in vivo, read-out: Cmin
Outline: (§5)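 Healthy male and female subjects given raltegravir 400 mg orally every 12 h for 4 days. A light meal was taken 2 h before the day 4 morning dose. Plasma sampled 0–12 h after that dose and assayed by HPLC-MS/MS (LLOQ 2 ng/ml). AUC0-12 by linear-up/log-down trapezoidal rule. Cmax, Tmax and nominal 12 h C12 read from the data.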

[17] = AUC(0 to 12 hrs) in healthy human at […], po BID for 4 days; set-up: time < 12 hr, route oral; settings: plasma; outline: as §5

Cc1nnc(C(=O)NC(C)(C)c2nc(C(=O)NCc3ccc(F)cc3)c(O)c(=O)n2C)o1 [RALTEGRAVIR]
concentration at 12 h [1]: 36.3 nM | AUC(0-inf) [2]: 16.5 µM·h | Cmax [3]: 5340 nM | Tmax [4]: 3 h | half-life [5]: 0.93 h | half-life [6]: 9.6 h | concentration at 12 h [7]: 92.1 nM | AUC(0-inf) [8]: 27.6 µM·h | Cmax [9]: 8610 nM | half-life [10]: 1.07 h | half-life [11]: 8.5 h | concentration at 12 h [12]: 43.5 nM | AUC at 12 h [13]: 5.85 µM·h | Cmax [14]: 1950 nM | Tmax [15]: 1.75 h | concentration at 12 h [16]: 92.5 nM | AUC at 12 h [17]: 4.61 µM·h
